Results published in ChEMBL document CHEMBL3102803, “Design, synthesis, and biological evaluation of novel piperidine-4-carboxamide derivatives as potent CCR5 inhibitors” (Eur J Med Chem, 2014).

Experiments:
[1] = target: T1, C-C chemokine receptor type 5 (Homo sapiens, UniProt P51681); experiment: Inhibition of CCR5 (unknown origin) expressed in CHO cells assessed as inhibition of RANTES-induced intracellular Ca2+ mobilization after 10 mins by Fluo-4 AM staining-based fluorescence assay; type: functional, cell-based
T1 sequence (P51681 whole entry): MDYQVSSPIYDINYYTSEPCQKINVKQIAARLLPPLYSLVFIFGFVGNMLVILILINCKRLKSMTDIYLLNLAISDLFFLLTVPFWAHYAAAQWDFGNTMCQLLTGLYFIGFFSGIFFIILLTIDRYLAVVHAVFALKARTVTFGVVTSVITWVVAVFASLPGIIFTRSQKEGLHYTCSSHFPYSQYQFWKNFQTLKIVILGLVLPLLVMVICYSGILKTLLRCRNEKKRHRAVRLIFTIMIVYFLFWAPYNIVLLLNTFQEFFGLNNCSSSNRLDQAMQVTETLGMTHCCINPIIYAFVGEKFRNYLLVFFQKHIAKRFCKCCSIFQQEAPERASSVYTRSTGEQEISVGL

[2] = tested on: HEK293; experiment: Cytotoxicity against HEK293 cells at 50 uM after 7 hrs by CCK-8 assay; type: cell-based; details: human, hek293, 7 h
Procedure, shortened: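 HEK293 cells at 5000 cells/well preincubated 24 h at 37 °C in 5% CO2, then exposed to compound for 7 h. CCK-8 reagent added, plates incubated a further 2 h at 37 °C, and absorbance read at […].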

[3] = tested on: Rattus norvegicus; experiment: Volume of distribution at steady state in Sprague-Dawley rat at 25 mg/kg, po; type: ADME, organism-based; design: dose 25 mg/kg, route oral; details: in vivo
[4] = Oral bioavailability in Sprague-Dawley rat at 25 mg/kg; type: ADME, organism-based; details: in vivo
[5] = Volume of distribution at steady state in Sprague-Dawley rat at 4 mg/kg, iv; type: ADME, organism-based; design: dose 4 mg/kg, route intravenous; details: in vivo, read-out: Vdss
[6] = AUC (0 to 24 hrs) in Sprague-Dawley rat at 4 mg/kg, iv; type: ADME, organism-based; design: time < 24 hr, dose 4 mg/kg, route intravenous; details: plasma
[7] = Plasma clearance in Sprague-Dawley rat at 25 mg/kg, po; type: ADME, organism-based; design: dose 25 mg/kg, route oral
[8] = Plasma clearance in Sprague-Dawley rat at 4 mg/kg, iv; type: ADME, organism-based; design: dose 4 mg/kg, route intravenous
[9] = AUC (0 to 24 hrs) in Sprague-Dawley rat at 25 mg/kg, po; type: ADME, organism-based; design: time < 24 hr, dose 25 mg/kg, route oral; details: plasma
[10] = target: hERG (KCNH2) (Homo sapiens, UniProt Q12809); experiment: Inhibition of human ERG at 3 uM by patch clamp assay
hERG (KCNH2), sequence (Q12809 whole entry): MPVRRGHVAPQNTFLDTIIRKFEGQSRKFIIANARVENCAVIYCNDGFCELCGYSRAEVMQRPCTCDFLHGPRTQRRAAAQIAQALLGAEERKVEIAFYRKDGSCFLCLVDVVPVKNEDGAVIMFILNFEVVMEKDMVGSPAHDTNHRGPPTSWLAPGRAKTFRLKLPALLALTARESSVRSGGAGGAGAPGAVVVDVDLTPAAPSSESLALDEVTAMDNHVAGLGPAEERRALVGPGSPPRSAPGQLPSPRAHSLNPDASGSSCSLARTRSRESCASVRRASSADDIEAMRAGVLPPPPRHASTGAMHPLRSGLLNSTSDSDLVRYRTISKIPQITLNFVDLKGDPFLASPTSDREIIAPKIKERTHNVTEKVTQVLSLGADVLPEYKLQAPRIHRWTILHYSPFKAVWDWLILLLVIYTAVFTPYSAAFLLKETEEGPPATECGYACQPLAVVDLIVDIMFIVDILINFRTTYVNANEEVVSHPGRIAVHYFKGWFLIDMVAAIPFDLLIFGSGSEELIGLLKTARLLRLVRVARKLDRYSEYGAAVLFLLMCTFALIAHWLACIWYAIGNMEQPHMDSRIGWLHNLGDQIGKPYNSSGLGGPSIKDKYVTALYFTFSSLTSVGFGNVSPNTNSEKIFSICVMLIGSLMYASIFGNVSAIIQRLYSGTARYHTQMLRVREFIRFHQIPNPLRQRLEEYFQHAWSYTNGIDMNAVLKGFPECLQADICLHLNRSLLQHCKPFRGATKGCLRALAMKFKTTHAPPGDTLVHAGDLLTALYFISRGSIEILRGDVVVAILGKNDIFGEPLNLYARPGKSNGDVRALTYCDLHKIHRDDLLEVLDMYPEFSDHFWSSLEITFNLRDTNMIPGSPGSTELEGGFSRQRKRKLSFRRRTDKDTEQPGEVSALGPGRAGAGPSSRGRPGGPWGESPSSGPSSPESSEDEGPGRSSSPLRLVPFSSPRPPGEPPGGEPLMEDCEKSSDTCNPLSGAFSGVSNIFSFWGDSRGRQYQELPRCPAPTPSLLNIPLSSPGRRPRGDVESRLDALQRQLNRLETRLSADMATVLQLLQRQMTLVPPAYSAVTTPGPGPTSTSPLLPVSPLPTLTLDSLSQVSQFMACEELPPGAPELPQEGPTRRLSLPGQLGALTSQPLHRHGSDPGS

[11] = Half life in Sprague-Dawley rat at 25 mg/kg, po; type: ADME, organism-based; design: dose 25 mg/kg, route oral; details: in vivo
[12] = tested on: Human immunodeficiency virus 1; experiment: Antiviral activity against HIV-1 infected in human SupT1 cells assessed as inhibition of viral infectivity after 48 hrs by luciferase reporter gene assay; type: functional, organism-based; details: Human immunodeficiency virus 1, SUP-T1, 48 h
Procedure, shortened: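 Pseudovirions made by co-transfecting 293T cells with pNL-Luc-E- and pENV-R5. Supernatant collected at 48 h, filtered, and capsid protein quantified by p24 antigen-capture ELISA. SupT1 cells (1 × 10^5) infected with supernatant in the presence of compound, lysed 48 h post-infection, and firefly luciferase activity measured.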

[13] = Half life in Sprague-Dawley rat at 4 mg/kg, iv; type: ADME, organism-based; design: dose 4 mg/kg, route intravenous; details: in vivo
[14] = target: T1, C-C chemokine receptor type 5; experiment: Antagonist activity at CCR5 (unknown origin) expressed in CHO cell membranes assessed as inhibition of RANTES-stimulated [35S]-GTPgammaS binding after 1 hr by liquid scintillation counting analysis; type: functional

Structure (SMILES) | IC50 [1] [µM] | Activity [2] | also measured
CCN(Cc1ccc(C)cc1)C(=O)C1CCN(CCCN(C(=O)C2CCN(C(C)=O)CC2)c2cccc(Cl)c2)CC1 | 0.202 | Non-toxic | 
CCN(Cc1ccc(F)cc1)C(=O)C1CCN(CCCN(C(=O)C2CCN(C(C)=O)CC2)c2cccc(Cl)c2)CC1 | 0.32 | Non-toxic | 
CCN(Cc1ccc(C#N)cc1)C(=O)C1CCN(CCCN(C(=O)C2CCN(C(C)=O)CC2)c2cccc(Cl)c2)CC1 | 0.473 | Non-toxic | 
CC(=O)N1CCC(C(=O)N(CCCN2CCC(C(=O)N(C)Cc3ccccc3)CC2)c2cccc(Cl)c2)CC1 | 0.0641 | Non-toxic | 
CC(=O)N1CCC(C(=O)N(CCCN2CCC(C(=O)NCc3ccccc3)CC2)c2cccc(Cl)c2)CC1 | 0.0257 | Non-toxic | Vdss [3]: 8.99 L/kg; bioavailability [4]: 15%; Vd [5]: 1.23 L/kg; AUC(0-t) at 24 h [6]: 3.25 µg·h/mL; CL/F [7]: 8.86 L/h/kg; clearance [8]: 1.25 L/h/kg; AUC(0-t) at 24 h [9]: 3.13 µg·h/mL; inhibition at 3 µM [10]: 15.2%; half-life [11]: 42.6 min; IC50 [12]: 0.073 µM; half-life [13]: 44.4 min
CC(=O)N1CCC(C(=O)N(CCCN2CCC(C(=O)NCc3ccc(Cl)cc3)CC2)c2cccc(Cl)c2)CC1 | 0.0255 | Non-toxic | IC50 [12]: 0.0941 µM
CC(=O)N1CCC(C(=O)N(CCCN2CCC(C(=O)NCc3ccc(C#N)cc3)CC2)c2cccc(Cl)c2)CC1 | 0.0753 | Non-toxic | 
CCN(C(=O)C1CCN(CCCN(C(=O)C2CCN(C(C)=O)CC2)c2cccc(Cl)c2)CC1)c1ccccc1 | > 1 | Non-toxic | 
CC(=O)N1CCC(C(=O)N(CCCN2CCC(C(=O)NCCc3ccccc3)CC2)c2cccc(Cl)c2)CC1 | 0.076 | Non-toxic | 
CC(=O)N1CCC(C(=O)N(CCCN2CCC(C(=O)NCCc3ccc(Cl)cc3)CC2)c2cccc(Cl)c2)CC1 | 0.0867 | Non-toxic | 
CCN(CCc1ccc(F)cc1)C(=O)C1CCN(CCCN(C(=O)C2CCN(C(C)=O)CC2)c2cccc(Cl)c2)CC1 | 0.152 | Non-toxic | 
CCN(CCc1ccc(Cl)cc1)C(=O)C1CCN(CCCN(C(=O)C2CCN(C(C)=O)CC2)c2cccc(Cl)c2)CC1 | 0.126 | Non-toxic | 
CCN(C(=O)Cc1ccccc1)C1CCN(CCCN(C(=O)C2CCN(C(C)=O)CC2)c2cccc(Cl)c2)CC1 | 0.252 |  | IC50 [14]: 0.007 µM
Cc1nnc(C(C)C)n1[C@H]1C[C@H]2CC[C@@H](C1)N2CC[C@H](NC(=O)C1CCC(F)(F)CC1)c1ccccc1 [MARAVIROC] |  |  | IC50 [12]: 0.0011 µM

Now from value to molecule, other results behind:

IC50 [1] [µM] | Structure (SMILES) | Activity [2] | also measured
0.0935 | CCN(Cc1ccc(Cl)cc1)C(=O)C1CCN(CCCN(C(=O)C2CCN(C(C)=O)CC2)c2cccc(Cl)c2)CC1 | Non-toxic | 
0.0355 | CC(=O)N1CCC(C(=O)N(CCCN2CCC(C(=O)NCc3ccc(F)cc3)CC2)c2cccc(Cl)c2)CC1 | Non-toxic | 
> 1 | CC(=O)N1CCC(C(=O)N(CCCN2CCC(C(=O)Nc3ccccc3)CC2)c2cccc(Cl)c2)CC1 | Non-toxic | 
0.197 | CC(=O)N1CCC(C(=O)N(CCCN2CCC(C(=O)NCCc3ccc(F)cc3)CC2)c2cccc(Cl)c2)CC1 | Non-toxic | 
0.0264 | CCN(CCc1ccccc1)C(=O)C1CCN(CCCN(C(=O)C2CCN(C(C)=O)CC2)c2cccc(Cl)c2)CC1 | Non-toxic | 
0.525 | CCN(Cc1ccccc1)C(=O)C1CCN(CCCN(C(=O)C2CCN(C(C)=O)CC2)c2cccc(Cl)c2)CC1 | Non-toxic | 
